Records with an inconclusive call do not appear. The source made the active and inactive calls.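 Rule for the calls: active = compound lowers the viability signal with a fitted half-maximal concentration within ten times the top dose, every run; inconclusive = runs disagree, poor fit, or flat partial inhibition; inactive = the rest.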

Test system in the first test: not listed separately
Briefly: HMLE_shECad viability reduction – cell-based, CellTiter-Glo luminescence, dry powder, set 7, dose response (AID 504788). The conditions noted are these: HMLE_shECad viability, CellTiter-Glo luminescence, 72 h; at 19.5 µM (top of the series). The method in brief:
(§1)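 System: HMLE_shECad cells, E-cadherin knockdown, EMT-induced breast cancer stem cell model / Input: 2000 cells/well / Buffer or medium: serum-free CSC screening medium, 37 °C, 5% CO2 / Doses: 100 nL compound pinned into each well / Incubation: ≥4 h settling, then 70–74 h compound exposure, 37 °C / Technique: CellTiter-Glo luminescence, reagent diluted 1:3 in PBS, 12 min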
Background: ATP-based viability assays read luminescence as a measure of living cells.
On to `CC(C)c1ccc(C#CC(=O)NC2=NCCS2)cc1`, for which the activity change, negative = inhibition was -4.05% (inactive).

As for `c1c[nH]c(-c2ccn[nH]2)c1`, the activity change, negative = inhibition was 5% (inactive).

For `CN(C)C(=N)N=C(N)N`, the activity change, negative = inhibition was 6.34% (inactive).

Take `O=C(COc1ccc(Cl)cc1Cl)n1ccc(-c2ccc[nH]2)n1`: the activity change, negative = inhibition is 7.33% (inactive).

For the compound `N#Cc1ccccc1/C=C/C(=O)NC1=NCCS1`, the activity change, negative = inhibition is -13.1% (inactive).

As to `COc1cc(OC(C)C)ccc1/C=C/C(=O)NC1=NCCS1`, the activity change, negative = inhibition is -1.34% (inactive).

On to `Cc1csc(NC(=O)c2ccc(COc3cccnc3)o2)n1`, for which the activity change, negative = inhibition is -5.96% (inactive).

Regarding `CCc1ccc(/C=C/C(=O)NC2=NCCS2)cn1`, the activity change, negative = inhibition is 1.08% (inactive).

For the compound `N#Cc1cccc(/C=C/C(=O)NC2=NCCS2)c1`, the activity change, negative = inhibition is 0.158% (inactive).

`CC(C)c1ccc(/C=C/C(=O)N2CC(F)(F)C2)cc1`: the activity change, negative = inhibition was -4.76% (inactive).

Regarding `O=C(c1ccc(COc2ccccc2)o1)n1ccc(-c2ccc[nH]2)n1`, the activity change, negative = inhibition was 7.35% (inactive).

As for `Cc1cccc(/C=C/C(=O)NC2=NCCS2)c1`, the activity change, negative = inhibition was 6.76% (inactive).

In the case of `O=C(COc1ccc(Cl)cc1Cl)NC1=NCCS1`, the activity change, negative = inhibition was -3.83% (inactive).

Take `O=C(O)COc1ccc(Cl)cc1Cl`: the activity change, negative = inhibition was -2.16% (inactive).

For the compound `O=C(COc1ccc(Cl)cc1Cl)N/N=C/c1ccccc1`, the activity change, negative = inhibition was 3.46% (inactive).

Take `O=C(c1ccc(COc2ccccc2)o1)N1CC(F)(F)C1`: the activity change, negative = inhibition was 1.55% (inactive).

For the next test, the system named is HMLE_shECad viability, CellTiter-Glo luminescence, 72 h. Described as above.
Settings: not given
The essentials: as §1
On to `Cc1csc(NC(=O)c2cccc(COc3cccc(Cl)c3)c2)n1`, for which the AC50 was 1.11 µM.

For `Cc1csc(NC(=O)c2cccc(COc3ccccc3F)c2)n1`, the half-maximal activity concentration (AC50) is 1.93 µM.

Take `Cc1csc(NC(=O)c2cccc(COc3cccc(F)c3)c2)n1`: the AC50 is 0.705 µM.

As to `O=C(/C=C/c1ccc(-c2ccccc2)nc1)NC1=NCCS1`, the AC50 is 29 µM.

Turning to `COc1cc(C(C)C)ccc1/C=C/C(=O)NC1=NCCS1`, the AC50 is 30.6 µM.

Consider `Cc1cccc(NCc2ccc(C(=O)Nc3nc(C)cs3)o2)n1`, for which the AC50 is 18 µM.

On to `Cc1cccc(NCc2cccc(C(=O)Nc3nc(C)cs3)c2)n1`, for which the AC50 was 21.1 µM.

Consider `COc1cc([C@@H]2c3cc4c(cc3[C@@H](OC3OC5COC(C)OC5C(O)C3O)[C@H]3COC(=O)[C@H]23)OCO4)cc(OC)c1O` (stereo not given in full), for which the AC50 is 2.95 µM.

As to `Cc1cccc(OCc2cccc(C(=O)Nc3nc(C)cs3)c2)c1`, the AC50 was 2.74 µM.

With `CC(C)c1ccc(/C=C/C(=O)n2ccc(-c3ccc[nH]3)n2)cc1`, the AC50 was 15.6 µM.

As to `Cc1csc(NC(=O)c2cccc(CNc3ncccc3F)c2)n1`, the AC50 was 22.9 µM.

Take `Cc1csc(NC(=O)COc2ccc(Cl)cc2Cl)n1`: the AC50 was 28.9 µM.

On to `O=C(COc1c(Cl)cc(Cl)cc1Cl)N/N=C/c1ccc[nH]1`, for which the AC50 was 1.7 µM.

As to `COc1cccc2c1C(=O)c1c(O)c3c(c(O)c1C2=O)C[C@@](O)(C(=O)CO)C[C@@H]3OC1C[C@H](N)[C@H](O)[C@H](C)O1` (stereo not given in full), the AC50 is 0.053 µM.

Consider `Cc1cccc(OCc2ccc(C(=O)Nc3nc(C)cs3)o2)n1`, for which the AC50 is 18.7 µM.

As for `Cc1ccnc(NCc2cccc(C(=O)Nc3nc(C)cs3)c2)c1`, the AC50 is 17.7 µM.

As to `Cc1csc(NC(=O)c2ccc(COc3ncccc3F)o2)n1`, the AC50 is 22.7 µM.

Turning to `Cc1csc(NC(=O)c2ccc(COc3ccncc3)o2)n1`, the AC50 was 20 µM.

Regarding `Cc1csc(NC(=O)c2ccc(COc3cccc(OC(F)(F)F)c3)o2)n1`, the AC50 is 0.895 µM.

One may read the AC50 as the concentration at which the activity in the assay is half-maximal.

Values taken from PubChem BioAssay AID504788 (Broad Institute, 2011).
